Compound activity as filed in PubChem BioAssay.
INS promoter inh = TRM-6 insulin promoter activity inhibition | TRM-6 cells (human fetal islet line), insulin promoter-eGFP reporter, imaging; reporter expression induced with tamoxifen | inhibition, % at 2 µM | 130,000 compounds, 0.9% hits;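 active = inhibition above the mean plus 3 SD, with well images judged a real hit on visual review, cut at about 60% in these data, passing the limit was not always enough; inconclusive = inhibition over the cutoff but images rejected on review; inactive = inhibition not above the cutoff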
Insulin prom up = MIN6 insulin promoter up-regulation; AID 1625; 190,000 compounds, 0.3% hits; MIN6 insulin promoter-GFP reporter, high-content imaging; hits give high values; z-score at 5 µM;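 active = z-score above 3 at 5 µM with at least 500 cells counted in the well; inconclusive = wells under 500 cells, flagged as cytotoxic or low count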
Hsp70 act = Hsp70 transcriptional activation, primary screen; HeLa Hsp70 promoter luciferase reporter, luminescence; scaled: vehicle 0, proteasome-inhibitor control 100%; activation, % at 10 µM; 200,000 compounds, 0.04% hits;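 active = activation above the mean across all tested compounds plus 3 SD, cutoff set per campaign, cut at about 5.5% in these data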;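 note: 100% = MG132 at 30 µM as the positive control and 0% = DMSO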
RBBP9 inh = blocks human serine hydrolase RBBP9 | O75884 | recombinant RBBP9, FP-Rh probe fluorescence polarization | inhibition, % at 7.94 µM | 220,000 compounds, 0.2% hits | AID 1515;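 active = inhibition above the campaign mean of all tested compounds plus 3 SD, cut at about 14% in these data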;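 note: plate controls were DMSO wells with RBBP9 for no effect and wells lacking RBBP9 protein for full effect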
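Test system: recombinant human RBBP9; Timing: 30 min then 45 min, 25 °C; Detection: fluorescence polarization; Control set: RBBP9 with DMSO as uninhibited control, no-protein wells as full inhibition; Compound dosing: one concentration, 7.94 µM nominal, 0.794% DMSO; Probe or stimulus: FP-Rh activity-based probe, 375 nM before mixing.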
Wee1 degr inh = human Wee1 degradation inhibition, primary screen. HeLa Luc-Wee1K328M stability, luciferase luminescence; 100% = proteasome inhibitor MG132 effect. 220,000 compounds, 1.2% hits. P30291. reporter increase, % at 5 µM;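 active = activation above the mean of all tested compounds plus 3 SD, set per screening run, cut at about 8.8% in these data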;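 note: cells exposed to compound for 20 h before luminescence read; 0% = DMSO alone and 100% = MG132 at 30 µM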
Mdm2 ligase inh = inhibitors of human Mdm2 E3 ubiquitin ligase; 210,000 compounds, 0.11% hits; cell-based MDM2 ubiquitination luciferase reporter, 2 h; 0 = plate control, 100 = twice control, blank-subtracted; Q00987; signal enhancement, % at 5 µM;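 active = signal enhancement of 30% or more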;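 note: luminescence tracks abundance of the self-degrading MDM2-luciferase fusion protein; higher signal means inhibition of MDM2 E3 ligase activity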
Target sequence (Q00987 whole entry, looked up, the tested form may be a part): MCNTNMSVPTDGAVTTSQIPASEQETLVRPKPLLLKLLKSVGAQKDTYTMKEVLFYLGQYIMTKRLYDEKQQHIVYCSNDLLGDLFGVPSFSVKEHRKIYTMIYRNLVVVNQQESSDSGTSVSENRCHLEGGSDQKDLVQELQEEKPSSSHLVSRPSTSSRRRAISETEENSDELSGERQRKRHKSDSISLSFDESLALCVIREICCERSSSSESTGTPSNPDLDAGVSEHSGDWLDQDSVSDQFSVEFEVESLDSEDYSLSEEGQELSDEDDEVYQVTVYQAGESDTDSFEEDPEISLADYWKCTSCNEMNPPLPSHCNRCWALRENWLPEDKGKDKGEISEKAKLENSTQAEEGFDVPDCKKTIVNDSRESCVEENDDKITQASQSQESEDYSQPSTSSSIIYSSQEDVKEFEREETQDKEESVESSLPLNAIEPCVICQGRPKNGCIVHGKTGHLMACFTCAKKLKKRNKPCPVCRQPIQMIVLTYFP
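Buffer or medium: Cells held in DMEM | Assay system: Stable mammalian line carrying autodegrading MDM2–luciferase fusion reporter | Quantity: 2000 cells/well | Times: 4 h settle plus 2 h compound, 37 °C | Doses: One concentration, 5 µM, with 0.2% DMSO | Technique: Luminescence with SteadyLite reagent, 15 min at room temperature | Benchmarks: Plate controls and plate blanks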
An asterisk follows results filed as active; ? = inconclusive; · = no result shown. This is a sample that favours compounds with a hit; in the whole collection about 2.2% have one here.

SMILES	INS promoter inh	Insulin prom up	Hsp70 act	RBBP9 inh	Wee1 degr inh	Mdm2 ligase inh
Cc1cccn2c(=O)c3cc(C(=O)NC(C)c4ccccc4)c(=N)n(CCCn4ccnc4)c3nc12 (stereo not given)	·	-0.52	·	-10	-2	-15
CCOc1ccc(/C(O)=C2/C(=O)C(=O)N(CCCn3ccnc3)C2c2cccs2)cc1Cl (stereo not given)	-73	0.07	0	-4	10*	-10
COc1ccc(N2CCCn3c2nc2c3c(=O)n(Cc3ccccc3F)c(=O)n2C)c(OC)c1	·	0.17	0	-5	1	2
CCOC(=O)C1=C(C)N(C)C(=S)NC1c1ccc(Cl)cc1 (stereo not given)	·	-0.44	0	-5	9.9*	-7
CC1=CC(=O)c2c(O)ccc(O)c2C1=O	·	?	0	16*	-2	-27
Cc1ccc(Nc2nc(N)nc(CN3CCCCCC3)n2)cc1	3	0.05	0	-2	-3	-10
O=C(O)CCNC(=O)CCCn1nnc2ccccc2c1=O	·	0.25	·	-1	9.5*	-7
COC(=O)c1ccc(CNC(=O)COC(=O)C2CC3C=CC2C3)cc1 (stereo not given)	·	·	0	-5	0	0
O=C(Nc1ccc(C2CCCCC2)cc1)C1CCCN(c2ncccn2)C1 (stereo not given)	·	3.8*	·	·	·	·
O=C(COc1ccccc1F)N/N=C1\CCCc2ccccc21	·	0	0	-6	11*	-8
COc1ccc(/C(N)=N/OC(=O)c2cccs2)cc1	·	0.16	·	-5	10.0*	-20
COc1ccc(NC(=O)c2nc3nc(C)cc(C(F)F)n3n2)cc1OC	71*	0.64	0	-8	4	-9
Nc1nc(NCCCN2CCOCC2)nc(Nc2cccc(Cl)c2)c1[N+](=O)[O-]	·	-2.2	·	-10	-1	-3
CCCc1cn(S(=O)(=O)c2ccc(OC)cc2OC)nc1N	67	0.31	0	-3	-1	-14
Cc1ccc(C(=O)NNC(=O)c2cccc(S(=O)(=O)N3CCN(c4ccccc4)CC3)c2)cc1	-83	0.02	0	-7	1	8
O=C1C=C(O)c2cccc(O)c2C1=O	·	0.86	·	·	·	-21
COc1ccc(-c2nc3c4ccccc4ccn3c2CN2CCOCC2)cc1OC	·	-0.55	·	-2	-1	-6
CCCc1nc2ccccc2c2nc(N)nn12	87*	-0.53	0	-9	-1	-13
COc1ccccc1C(=O)Oc1cc(N)n(S(=O)(=O)c2ccc(C)cc2)n1	79*	1	0	-2	2	-16
O=CN1N=C(c2ccccc2)CC1c1ccccc1[N+](=O)[O-] (stereo not given)	-41	-0.19	0	-4	0	-5
COc1ccc(CNC(=O)C2CC(c3cccc(OC)c3)=NO2)cc1 (stereo not given)	73*	1.1	0	2	3	-4
CCOC(=O)Nc1ccc2c(c1)N(C(=O)CCN1CCN(C)CC1)c1ccccc1S2	3	0.75	0	-1	-3	-3
c1cnc(NC2CCCCCC2)nc1	41	-0.62	0	6	0	-3
c1ccc2sc(SCSc3nc4ccccc4s3)nc2c1	·	-0.27	·	-5	-4	-8
N#Cc1cc2ccccc2nc1SCC(=O)Nc1ccc(S(=O)(=O)N2CCCC2)cc1	-21	-0.34	0	-10	-1	7
SMILES	INS promoter inh	Insulin prom up	Hsp70 act	RBBP9 inh	Wee1 degr inh	Mdm2 ligase inh
S=C(c1ccc(-c2ccc(Cl)cc2Cl)o1)N1CCCCC1	7	-0.95	0	-1	10*	-3
COCC(=O)n1nc(-c2ccccc2)nc1NCc1cccs1	·	-0.01	0	-7	14*	5
O=C1COc2ccc(C(=O)CSc3nnc(Cc4cccs4)n3-c3ccccc3)cc2N1	71*	-0.17	0	3	1	-7
CCOc1ccccc1NC(=O)Nc1ccon1	·	-0.99	·	8	1	-3
Cc1ccc(CN(c2ccc(C(=O)N3CCOCC3)cc2)S(C)(=O)=O)cc1	-23	-0.23	0	-11	10.0*	0
OCCN(C=NC1=NN(c2cccc(C(F)(F)F)c2)CC1)CCO	3	·	0	-7	-2	-6
CCCCN(C)CC(O)Cn1cc(/C=C/C(=O)c2cccs2)c2ccccc21 (stereo not given)	-230	4.8*	0	-3	0	5
Cc1cc(C)cc(NC(=O)CCCSc2nc3ccccc3[nH]2)c1	-38	-0.04	0	-8	3	-6
CC(C)C1N=C(c2ccc3c(c2)OCO3)CC(c2ccccc2O)N1 (stereo not given)	19	1.1	-1	-9	9.4*	-2
COc1ccccc1C(=O)NNC(=O)c1nn(Cc2ccccc2)c(=O)c2ccccc12	80*	-1	0	-5	-1	-9
Cc1ccc(NC(=O)COC(=O)Cc2csc(-c3cccc(F)c3)n2)cc1C	-20	0.31	0	-7	3	-5
O=C1OC(c2ccccc2)=C/C1=C\N1CCOCC1	27	-0.16	0	-2	27*	-2
O=C1N(Cc2cccc(Cl)c2)C[C@@H]2C[C@@H](c3ccccn3)N3CCC[C@@]123	·	0.12	0	-10	9.4*	-22
CCOC(=O)Nc1ccc2c(c1)N(C(=O)CCN1CCN(CCO)CC1)c1ccccc1S2	89*	·	-1	2	1	·
NC1C2CN(c3nc4c(cc3F)c(=O)c(C(=O)O)cn4-c3ccc(F)cc3F)CC12 (stereo not given)	-130	-0.14	0	-3	2	-12
N#Cc1nc(Cc2ccccc2)oc1NCCN1CCOCC1	-21	-0.56	0	-3	-1	32*
COC(=O)C1=NNC2(C)C(=O)N(c3ccc(C)cc3)C(=O)C12 (stereo not given)	·	0.14	·	-6	1	6
Cc1cc2nc(-c3ccccn3)c(-c3ccccn3)nc2cc1C	·	-0.47	·	-6	9.3*	·
CCCCCCCCCCCCCCCC[n+]1ccc(/C=N/O)cc1	-135	?	0	40*	-3	-20
c1ccc(Nc2nc3ccccc3o2)cc1	68*	·	0	-5	3	-27
O=C(CN1C(=O)CCC1=O)NC(=O)NC1CCCC1	·	0.4	·	2	2	-14
OC(CNC1CCCC1)COCCOc1ccc(Br)cc1 (stereo not given)	·	-0.51	·	2	-2	·
